Sampled rows, rich in hits. Any-hit rate of the full collection: about 4.9%.
HSF1 inhib: HSF1 inhibitors in luciferase reporter cells, primary screen, cell-based, NIH3T3, luminescence; NIH3T3-HGL HSE-luciferase, MG132-induced, luminescence 8 h; active compounds read low; activity change, negative = inhibition, % at 7.5 µM (by protocol); 300,000 tested, 0.77% active; AID 2098, 2009;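 active = more than half of replicate wells show activity change below -50%, luminescence cut by over half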;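 also: luciferase reports HSF-1 transcriptional activity via heat shock element; 0% = median of DMSO wells and -100% = zero luminescence signal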
HSF1 activator: HSF-1 activators, primary screen, NIH3T3-HGL cells, MG132 stress, luminescence, single point | NIH3T3-HGL HSF-1 luciferase reporter, 8 h; 100% = twice DMSO control signal | activation, % at 9 µM | 300,000 tested, 1.7% active;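 active = mean replicate activation of at least 50% with a set share of replicates each reaching 50%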;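 also: 0% = median of the neutral control wells and 100% = twice that signal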
PHOSPHO1 inh: PubChem AID 1565 | inhibition, % at 13.3 µM | recombinant PHOSPHO1, absorbance phosphatase assay | 290,000 tested, 1.1% active; in the data active = inhibition above about 60%
Lipid droplet: inhibitors of hepatocyte lipid droplet formation, primary screen, imaging, high-throughput imaging, BODIPY stain. AML12 mouse hepatocytes, oleate lipid droplets. inhibition, % at 6.5 µM. 240,000 tested, 0.4% active;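 active = lipid droplet intensity inhibited by at least 50%, with more than 500 cells counted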
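Material: mouse AML12 hepatocyte cell line, fixed after treatment; Timing: compound with oleate, overnight; Technique: high-content imaging of BODIPY-stained droplets and DAPI nuclei; Probe or stimulus: oleate, 100 µM final; Dosing: compound at 6.5 µM only.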
CHT PAM: CHT positive allosteric modulators, primary screen, cell-based, membrane potential dye, choline EC20; High affinity choline transporter 1 (Homo sapiens), Q9GZV3; CHT-expressing cells; active compounds read high; LV-AA mutant CHT in HEK293 cells; B-score at 10 µM; 310,000 tested, 0.49% active; AID 488977, 2010;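 active = initial fluorescence not abnormally high and integrated response B-score, plate-corrected, over 3 SD above library mean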
Target sequence (Q9GZV3 whole entry, looked up): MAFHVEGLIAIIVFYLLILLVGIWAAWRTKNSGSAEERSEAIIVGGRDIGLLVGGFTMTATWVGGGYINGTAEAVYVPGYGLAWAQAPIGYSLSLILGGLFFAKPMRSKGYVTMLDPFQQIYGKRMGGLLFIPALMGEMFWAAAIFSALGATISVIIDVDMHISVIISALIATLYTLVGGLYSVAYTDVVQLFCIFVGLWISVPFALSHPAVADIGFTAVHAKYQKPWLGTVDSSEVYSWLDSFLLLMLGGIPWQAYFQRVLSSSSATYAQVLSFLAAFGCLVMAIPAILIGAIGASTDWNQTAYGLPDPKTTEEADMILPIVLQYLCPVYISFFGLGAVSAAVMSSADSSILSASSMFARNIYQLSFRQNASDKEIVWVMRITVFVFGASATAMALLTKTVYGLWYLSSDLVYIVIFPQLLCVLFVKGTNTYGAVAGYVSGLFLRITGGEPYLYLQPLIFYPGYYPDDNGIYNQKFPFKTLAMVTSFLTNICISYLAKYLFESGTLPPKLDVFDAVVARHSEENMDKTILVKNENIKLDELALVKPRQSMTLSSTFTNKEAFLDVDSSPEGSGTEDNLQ
CHT inh: inhibitors of human choline transporter CHT | CHT-expressing cells, membrane potential dye, choline response; active compounds read low | AID 488975, 2010 | B-score at 10 µM | 310,000 tested, 0.86% active | High affinity choline transporter 1 (Homo sapiens), Q9GZV3;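 active = B-score over 3 SD under the library average, and starting fluorescence ratio not unusually high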;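 also: choline stimulus applied at its EC90 after an EC20 pre-addition; B-score computed on integrated fluorescence ratio after choline addition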
The depositor's hits bear a star.

`O=C(CSc1nnc(-c2cnccn2)n1Cc1ccco1)Nc1ccc(Br)cc1` gave HSF1 inhib 31, HSF1 activator 55*, PHOSPHO1 inh -7, Lipid droplet 1, CHT PAM inactive and CHT inh inactive.
For CCOCCCNC(=O)c1cc(-c2cccnc2)nc2ccc(S(=O)(=O)N3CCC(C)CC3)cc12 the results were HSF1 inhib -8, HSF1 activator -12, PHOSPHO1 inh 75*, Lipid droplet 3, CHT PAM inactive and CHT inh inactive.
For O=C(NCc1ccccc1F)c1ccc2c(c1)OCO2 the results were HSF1 inhib 6, HSF1 activator -1, PHOSPHO1 inh -2, Lipid droplet 18, CHT PAM inactive and CHT inh inactive.
`S=C(NN=C1CCCCCC1)Nc1ccc(Cl)cc1` gave HSF1 inhib 1, HSF1 activator -8, PHOSPHO1 inh 85*, Lipid droplet 2, CHT PAM inactive and CHT inh inactive.
Cc1ccc(-c2csc(N)n2)s1 was read as HSF1 inhib -2, HSF1 activator 10, PHOSPHO1 inh 71*, CHT PAM inactive and CHT inh inactive.
For COC(=O)c1ccc2ccccc2n1 the results were HSF1 inhib 5, HSF1 activator 19, CHT PAM inactive and CHT inh inactive.
OCc1ccc(O)c2ncccc12 was read as HSF1 inhib -54*, HSF1 activator -58, PHOSPHO1 inh -53, CHT PAM inactive and CHT inh inactive.
Screening Cc1ccccc1NC(=O)C1CCN(S(=O)(=O)c2ccc3c(c2)NC(=O)C(C)S3)CC1 (configuration not stated) returned HSF1 inhib 6, HSF1 activator -1, PHOSPHO1 inh 44, Lipid droplet -3, CHT PAM inactive and CHT inh inactive.
`CCCCn1c(N)c(N(CCOC)C(=O)COC(=O)COc2c(C)cccc2C)c(=O)[nH]c1=O` gave HSF1 inhib 7, HSF1 activator -4, CHT PAM inactive and CHT inh inactive.
Screening O=C(O)C1CSC(c2ccc3c(c2)OCO3)N1 (configuration not stated) returned HSF1 inhib -56*, HSF1 activator -68, PHOSPHO1 inh 19, Lipid droplet -4, CHT PAM inactive and CHT inh inactive.
For Cc1cc(C(=O)CSc2nnc(-c3ccco3)o2)c(C)n1CC1COc2ccccc2O1 (configuration not stated) the results were HSF1 inhib 4, HSF1 activator 20 and PHOSPHO1 inh 91*.
`O=C(CSc1nccn1-c1ccccc1)NCc1ccc(F)cc1` gave HSF1 inhib -3, HSF1 activator -7, PHOSPHO1 inh -19, Lipid droplet -5, CHT PAM inactive and CHT inh inactive.
`CCSc1nnc(NC(=O)c2cc(-c3ccc(C)c(C)c3O)n[nH]2)s1` gave HSF1 inhib 11, HSF1 activator 13, PHOSPHO1 inh -19 and Lipid droplet -28.
For COCC(=O)Nc1ccc(S(=O)(=O)N2CCCC2)cc1 the results were HSF1 inhib -3, HSF1 activator 23, PHOSPHO1 inh 2, Lipid droplet -1, CHT PAM inactive and CHT inh inactive.
`O=C(CNC(=O)c1ccccc1Cl)OCC(=O)N1CCc2ccccc21` gave HSF1 inhib 27, HSF1 activator 55*, PHOSPHO1 inh 5, Lipid droplet 1, CHT PAM inactive and CHT inh inactive.
Screening Cc1ccc(C(NC(=O)NCCCN2CCOCC2)=C(Cl)Cl)cc1F returned HSF1 inhib 31, HSF1 activator 69*, PHOSPHO1 inh -4, Lipid droplet -1, CHT PAM inactive and CHT inh inactive.
Screening CCCn1c(=O)n(C)c(=O)c2c(SC(C)C(=O)NCC3CCCO3)nc(CC(C)C)nc21 (configuration not stated) returned HSF1 inhib 1, HSF1 activator 13, CHT PAM inactive and CHT inh inactive.
Cc1ccc(Nc2nc(C(=O)NCC3CCCO3)cs2)cc1 (configuration not stated) was read as HSF1 inhib 3, HSF1 activator 4, PHOSPHO1 inh 33, Lipid droplet 34, CHT PAM inactive and CHT inh inactive.
For CCOC(=O)Cn1nc(C)c(NC(=O)COc2ccc([N+](=O)[O-])c(C)c2)c1C the results were HSF1 inhib -1, HSF1 activator 15, PHOSPHO1 inh 9, Lipid droplet 0, CHT PAM inactive and CHT inh inactive.
Cc1nc(NC(C)C)c2cnn(CCc3ccccc3)c2n1 was read as HSF1 inhib 44, HSF1 activator 54*, PHOSPHO1 inh -14, CHT PAM inactive and CHT inh inactive.
For O=S(=O)(c1ccc(Cl)cc1)N1CCC(c2nc3ccccc3[nH]2)CC1 the results were HSF1 inhib 33, HSF1 activator 73*, PHOSPHO1 inh 23, Lipid droplet -10, CHT PAM inactive and CHT inh inactive.
Cc1cc2cc(CN(Cc3cccs3)C(=S)NCc3ccco3)c(=O)[nH]c2cc1C was read as HSF1 inhib 19, HSF1 activator 63*, PHOSPHO1 inh -30, Lipid droplet 12, CHT PAM inactive and CHT inh inactive.
For COc1ccc(NC(=S)NNC(=O)C2CC2c2ccc(C)cc2)cc1 (configuration not stated) the results were HSF1 inhib -2, HSF1 activator -5, PHOSPHO1 inh 23, Lipid droplet -5, CHT PAM inactive and CHT inh inactive.
For Cn1nc(C(C)(C)C)cc1C(=O)NCc1ccc2c(c1)OCO2 the results were HSF1 inhib -8, HSF1 activator -2, PHOSPHO1 inh -131, Lipid droplet -28, CHT PAM inactive and CHT inh inactive.
`C=CCn1c(=O)c2ccccc2n2c(SCC(=O)Nc3sc(C)c(CC)c3C(=O)OCC)nnc12` gave HSF1 inhib 20, HSF1 activator 54*, PHOSPHO1 inh -12, Lipid droplet -1, CHT PAM inactive and CHT inh inactive.
For COc1ccc(NC(=O)C2C3C=CC(O3)C2C(=O)O)cc1 (configuration not stated) the results were HSF1 inhib -8, HSF1 activator -3, Lipid droplet 3, CHT PAM inactive and CHT inh inactive.
Screening O=C(/C=C/c1c(F)cccc1Cl)Nc1ccncc1 returned HSF1 inhib 42, HSF1 activator 69*, PHOSPHO1 inh -14, Lipid droplet 19, CHT PAM inactive and CHT inh inactive.
For CN1CCC(=O)N(CCSc2ccccc2)CC1 the results were HSF1 inhib 0, HSF1 activator 15, PHOSPHO1 inh 21, Lipid droplet -2, CHT PAM inactive and CHT inh inactive.
`O=C(CSc1nc(-c2ccccc2)cc(=O)[nH]1)NCc1ccc2c(c1)OCO2` gave HSF1 inhib 8, HSF1 activator 19, PHOSPHO1 inh 9, Lipid droplet 8, CHT PAM inactive and CHT inh inactive.

Screens deposited in PubChem by several laboratories.
